Measured values published in ChEMBL document CHEMBL4428030, “Design and Synthesis of Structure-Simplified Derivatives of Gonytolide for the Promotion of Innate Immune Responses” (J Nat Prod, 2016).
Activity calls are given as the source filed them. The calls are words filed in the database; no cut-off is given here.

Columns and labels:
Drosophila [1] = experiment: Stimulation of innate immune response in Drosophila third-instar larvae assessed as DAP-type peptidoglycans-mediated Dpt-LacZ activation at 1 to 10 ug/ml after 12 hrs by beta-galactosidase reporter gene assay; type: functional, organism-based
Method in brief: (§1)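 Opened third-instar Dpt-lacZ larvae cultured whole in Schneider's medium with 20% FBS and 1% antibiotics/antimycotics, 25 °C, six larvae per condition as replicates. Compound added from DMSO together with 100 ng/mL E. coli peptidoglycan for 12 h. Each larva sonicated in phosphate buffer (60 mM Na2HPO4, 40 mM NaH2PO4, 10 mM KCl, 1 mM MgCl2) and spun 10000g, 4 °C, 10 min. Supernatant β-galactosidase normalized to total protein.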

Drosophila [2] = experiment: Stimulation of innate immune response in Drosophila third-instar larvae assessed as DAP-type peptidoglycans-mediated Dpt-LacZ activation at 10 ug/ml after 12 hrs by beta-galactosidase reporter gene assay; type: functional, organism-based; method in brief: as §1
[3] = Cytotoxicity against Drosophila melanogaster S2 cells assessed as reduction in cell viability at 10 ug/ml by WST8 assay; type: cell-based
Method in brief: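 S2 cells kept at 25 °C in Schneider's medium with 10% FBS and 1% antibiotics/antimycotics. Viability read by colorimetric WST-8 conversion.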

HUVEC = experiment: Stimulation of innate immune response in HUVEC assessed as increase in TNFalpha-stimulated IL-8 production at 10 ug/ml preincubated for 3 hrs followed by TNFalpha stimulation measured after 12 hrs by ELISA; type: functional, cell-based; conditions: Homo sapiens
Method in brief: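 HUVECs grown in EGM-2 at 37 °C, 5% CO2. Cells preincubated ±compound for 3 h, then given 11 μL of 10 ng/mL hTNF-α (stock added to 100 μL well). Supernatants collected after a further 12 h for ELISA.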

Drosophila [4] = experiment: Stimulation of innate immune response in Drosophila third-instar larvae assessed as DAP-type peptidoglycans-mediated Dpt-LacZ activation at 10 ug/ml after 12 hrs by beta-galactosidase reporter gene assay relative to control; type: functional; method in brief: as §1

Row | SMILES | Activity (Drosophila [1]) | Activity (Drosophila [2]) | Activity [3] | Activity (HUVEC) | fold change (FC) (Drosophila [4])
1 | COc1cc(C)c(-c2c(C)cc(OC)c3c(=O)cc(CCCCO)oc23)c2oc(CCCCO)cc(=O)c12 | inactive | – | – | – | –
2 | COC(=O)CCCc1cc(=O)c2c(OC)cc(C)c(-c3c(C)cc(OC)c4c(=O)cc(CCCC(=O)OC)oc34)c2o1 | – | Active | Non-Toxic | Active | –
3 | COc1cc(C)c(-c2c(C)cc(OC)c3c(=O)cc(CCCCOC(C)=O)oc23)c2oc(CCCCOC(C)=O)cc(=O)c12 | – | Active | Non-Toxic | – | –
4 | COC(=O)[C@]1([C@@H]2CCC(=O)O2)CC(=O)c2c(O)cc(C)c(-c3c(C)cc(O)c4c3O[C@@](C(=O)OC)([C@@H]3CCC(=O)O3)CC4=O)c2O1 | Dose-dependent effect | – | – | Active | >3
5 | COc1ccc(-c2cc(=O)c3c(OC)cc(C)c(-c4c(C)cc(OC)c5c(=O)cc(-c6ccc(OC)cc6)oc45)c3o2)cc1 | – | Active | Non-Toxic | Active | –
